# Most compounds without a hit are left out; they make up all but 2% or so of the library.
# TWEAK Fn14 block = TWEAK-Fn14 signaling inhibition | AID 1159606 | TWEAK-stimulated Fn14 reporter cells, luciferase luminescence, 8 h | 2% of 360,000 active | inhibition, % at 10 µM; in the data active means inhibition above about 50%
# TROY NFkB inh = blocks TROY-dependent signaling in reporter cells; Q293 LMP1-TROYcd NF-kB luciferase reporter, 4 h; AID 1347056; inhibition, % at 10 µM; 0.98% of 360,000 active;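 active means compounds whose plate-normalised and pattern-corrected inhibition of the luciferase reporter signal at the single screening dose is 50% or more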
# CaV13 FRET inh = Disruptors of the CACNA1D IQ motif to Ca2+-dependent inactivation inhibitor domain association, primary screening, Förster resonance energy transfer in intact living …. 0.098% of 340,000 active. inhibition, % at 12.3 µM. HEK cells, CFP/YFP FRET ICDI-IQ, plate reader, 10 min; percent FRET-ratio fall versus neutral wells. AID 743397;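 active means mean replicate inhibition of at least 30% and at least 1% of replicates passing that level; inconclusive means only one of the two criteria is met; inactive means neither criterion is met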
# Xi reactivation = X-chromosome reactivation activator; 0.055% of 360,000 active; activation, % at 7.58 µM; XiGFP mouse fibroblasts, % GFP-positive cells imaging, 3 d; cells co-treated with 5-aza-dC sensitizer; scaled so ellipticine positive control = 100%; AID 743238;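 active means mean normalized replicate activation at least 10% and every replicate at or above 10%; inconclusive means only one of the two criteria met; inactive means mean below 10% and not all replicates reach 10%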
#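 System: 68-5-11 XiGFP fibroblast line; Timing: 3 days compound exposure; Compound dosing: one concentration, pinned; Benchmarks: positive control ellipticine, 6 µM final; Buffer or medium: DMEM containing 5-aza-dC.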
# LGR2 antag = Drosophila LGR2 receptor signaling inhibition | AID 720647 | 0.35% of 380,000 active | inhibition, % at 9.99 µM | HEK293 LGR2, CRE-luciferase, bursicon-stimulated, 4 h;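 active means drop in luminescence signal, shown as inhibition above about 50% in the replicate tests, limit read from the data, passing the limit was not always enough; inconclusive means probably only some replicates passing the limit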;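 further: agonist challenge used bursicon conditioned medium at about half maximal strength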
# Hits are given with their value; - = inactive; ? = inconclusive; . = no result given; + = active, no number.
SMILES,TWEAK Fn14 block,TROY NFkB inh,CaV13 FRET inh,Xi reactivation,LGR2 antag
CC(C)NC(=O)Nc1ccc2c(c1)CC(=O)N(C)C[C@H](C)[C@@H](CN(C)S(C)(=O)=O)O2,.,.,.,-,.
C=CCOC(=O)Nc1snnc1C,-,-,.,.,-
CCn1nnnc1SCC(=O)N1c2ccccc2Sc2ccccc21,63,-,-,.,.
O=C(NCCn1cc(SCc2ccc(F)cc2)c2ccccc21)c1c(F)cccc1F,-,-,-,-,-
CCOC(=O)N=Nc1c2ccccc2c2nc3no[nH]c3nc12,90,66,-,-,101
CC(C)C#Cc1ccc2c(c1)O[C@@H](CN(C)Cc1cccnc1)[C@@H](C)CN([C@H](C)CO)S2(=O)=O,.,.,.,-,-
CCC(=O)N1C[C@H](O)COC[C@H]2O[C@H](CC(=O)NCc3cc(F)cc(F)c3)CC[C@@H]21,.,.,.,-,-
Clc1ccccc1Nc1nnc(-c2ccncc2)s1,89.1,59.8,-,-,?
CC(=O)c1ccc(N=Nc2c(C)[nH][nH]c2=O)cc1,-,-,-,-,.
CC(=O)OC1COC(N2CCc3ccccc32)C(OC(C)=O)C1OC(C)=O (configuration not stated),61,-,-,-,-
CCCN(CCC)CCCNC(=O)CC(C(=O)N1CCc2ccccc21)n1ccnc1 (configuration not stated),-,-,-,.,.
C[C@H](CO)N1C[C@H](C)[C@@H](CN(C)Cc2ccccc2F)Oc2cc(C3=CCCC3)ccc2S1(=O)=O,.,.,.,-,-
CCCCN1C(=O)c2ccc(C(=O)Nc3cccc(C)c3C)cc2C1=O,-,-,-,.,.
CC(C)(C)c1ccc(-c2cc(-c3ccccc3O)[nH]n2)cc1,85,83,-,-,-
C[C@@H]1CN([C@H](C)CO)S(=O)(=O)c2ccc(-c3ccc(F)cc3)cc2O[C@H]1CN(C)C,.,.,.,-,-
C#CCOCCOCCOCCNc1nc(N2CCN(C(=O)CCCCCCCCCCNC(=O)[C@H]([C@@H](C)CC)n3cc(CCCCCN)nn3)CC2)nc(N2CCN(C(=O)CCCCCCCCCCNC(=O)[C@@H]([C@H](C)O)n3cc(C)nn3)CC2)n1,-,67,.,.,.
COc1ccc2nc(NC(=O)c3ccccc3F)sc2c1,-,-,-,-,63
CC(=O)NC1=C(Nc2ccc(N(C)C)cc2)C(=O)c2ccccc2C1=O,-,-,-,-,-
O=C(O)CCSc1nnc(-c2ccc3c(c2)OCO3)o1,82,52,-,.,.
CC1=CC(=O)C(C(C)C)=C/C1=N/OS(=O)(=O)c1ccccc1,89,-,-,-,.
CCOc1ccc2nc(NC(=O)c3ccco3)sc2c1,59,-,-,-,?
COc1cccc(CNCCNC(=O)c2ccco2)c1OC,-,-,-,.,.
Cc1cc(C)n(S(=O)(=O)c2ccc(Cl)cc2)n1,-,-,-,-,-
Cn1nnnc1SCC(=O)N1c2ccccc2Sc2ccccc21,-,-,-,.,.
Cc1cc(Cl)ccc1OC(C)C(=O)Nc1ccc(C(=O)Nc2ccccc2C(=O)O)cc1 (configuration not stated),-,56.9,.,-,-
SMILES,TWEAK Fn14 block,TROY NFkB inh,CaV13 FRET inh,Xi reactivation,LGR2 antag
CS(=O)(=O)N1[C@H](C(=O)NCC2CC2)[C@@H](CO)[C@@H]2Cn3c(ccc(-c4ccccc4F)c3=O)[C@@H]21,.,.,.,-,-
Cc1cc(-c2ccc(C)c(S(=O)(=O)N3CC(=O)Nc4ccccc43)c2)on1,92,-,-,-,-
C[C@H](CO)N1C[C@H](C)[C@H](CN(C)C(=O)Cc2cccnc2)Oc2ncc(C#CCc3ccccc3)cc2C1=O,.,.,.,-,-
O=C(/C=C/c1cccc(Br)c1)c1ccc2c(c1)OCO2,60,-,-,-,-
CO[C@@H]1CN(C)C(=O)c2cc(NC(=O)Cc3ccccc3)ccc2OC[C@H](C)N(C(=O)c2ccccc2F)C[C@@H]1C,.,.,.,-,-
C[C@H]1CN([C@@H](C)CO)C(=O)c2c(c3ccccc3n2C)-c2ccccc2CO[C@@H]1CN(C)S(=O)(=O)c1ccc(Cl)cc1,.,.,.,-,-
Cc1ccc(C2CC(=O)c3cnc(N4CCN(c5ccccc5)CC4)nc3C2)cc1 (configuration not stated),58,-,-,.,-
Cc1ccc(NC(=O)CNc2ccc(Cl)c(Cl)c2)cc1S(=O)(=O)N(C)C,91,-,.,-,-
COc1ccc(OC)c(Nc2ncnc3ccc(Br)cc23)c1,-,-,-,-,-
Cc1noc(C)c1S(=O)(=O)N(C)C[C@H]1Oc2ccc(N(C)C)cc2CC(=O)N([C@H](C)CO)C[C@H]1C,.,.,.,-,-
Cc1c(/C(O)=C2/C(=O)C(=O)N(CCN3CCOCC3)C2c2ccccn2)cnn1-c1ccccc1 (configuration not stated),92,85,-,-,80
O=C(CSc1nnnn1-c1ccccc1Cl)Nc1ccc2c(c1)OCCO2,75.8,54.0,-,-,-
c1ccc2c(c1)CCN(c1nc3cc4c(cc3s1)OCO4)C2,58,-,-,.,.
CCc1oc2ccccc2c1C(=O)c1cc(Br)c(O)c(Br)c1,-,51.9,-,-,-
CO[C@@H]1CN(C)C(=O)c2ccc(NS(=O)(=O)c3ccc(F)cc3)cc2OC[C@@H](C)NC[C@@H]1C,.,.,.,-,-
COc1ccc(C(=O)c2ccc(N3CCN(C(=O)c4ccc(F)cc4)CC3)c(F)c2)cc1Br,61,-,.,.,.
Cn1ncc2c(Nc3ccc(O)cc3)nc(Cl)nc21,-,-,-,-,-
COc1ccc(N2CCN(C(=O)c3ccc(COc4ccc([N+](=O)[O-])cc4)o3)CC2)cc1,50.6,-,-,-,-
C[C@H](CO)N1C[C@H](C)[C@@H](CN(C)S(=O)(=O)c2ccccc2)Oc2cc(Br)ccc2S1(=O)=O,.,.,.,-,-
Cc1cccc(N(C(=O)CNC(=O)c2ccco2)C(C(=O)NCC2CCCO2)c2ccccc2)c1 (configuration not stated),67,-,-,-,-
Oc1c(CN2CCN(c3ccccn3)CC2)cc(Cl)c2cccnc12,107,-,.,.,.
C=CS(=O)(=O)N(Cc1ccccc1)[C@H](CO)CC(C)C,-,-,-,-,.
N#C/C(=N\Nc1cccc(Cl)c1)C(=O)c1ccccc1,-,-,.,.,.
C[C@@H]1CN([C@@H](C)CO)C(=O)c2cccc(NC(=O)CCCCCC(=O)Nc3ccccc3N)c2O[C@@H]1CN(C)S(C)(=O)=O,.,.,.,-,-
CCCCN(C(=O)CSc1nn(-c2ccc(F)cc2)c(=S)s1)c1c(N)n(CCCC)c(=O)[nH]c1=O,-,-,-,-,-
CN1CCN(C(=O)c2ccccc2N(Cc2ccccc2)S(=O)(=O)c2ccccc2)CC1,-,-,-,.,-
CC1=CC(C)(C)Nc2ccc(OC(=O)CN3C(=O)c4cccc5cccc(c45)C3=O)cc21,51.9,-,-,.,-
CC(C)(C)c1ccc(/C=C2\SC(=O)N(CCNC(=O)c3cccc(S(=O)(=O)N4CCOCC4)c3)C2=O)cc1,93,84,.,.,.
CCC(=O)N1CC(=O)N2[C@H](CO)[C@@H](c3ccc(C#CC(C)C)cc3)[C@@H]2C1,.,.,.,-,.
O=C(N/N=C/c1ccccn1)c1ccc(NC(=O)c2cccc([N+](=O)[O-])c2)cc1,-,-,-,-,-

# High-throughput results as filed in PubChem.
